What was measured:
[1] = Ratio of drug level in C57bl/6j mouse brain to plasma at 20 mg/kg, po; type: ADME, organism-based; details: read-out: BPR
Method in brief: (§1)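 Male mice dosed orally. Plasma taken by retro-orbital bleed at 1 h and 2 h or 1 h and 4 h. Whole brain minus cerebellum removed at 2 h or 4 h, weighed wet, frozen, then homogenized in saline. Compound measured by LC/MS; LOQ 5 ng/ml. B/P ratio is brain over plasma concentration.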

Cannabinoid receptor 2 = Cannabinoid receptor 2 (Homo sapiens, UniProt P34972); experiment: Inverse agonist activity at human cannabinoid receptor 2 expressed in HEK293 cells assessed as increase in forskolin-induced cAMP production preincubated with cells followed by forskolin stimulation measured after 30 mins in presence of D2-labeled cAMP and Eu3+-TBP-NHS cryptate by HTRF assay; type: functional, cell-based
Cannabinoid receptor 2, sequence (P34972 whole entry): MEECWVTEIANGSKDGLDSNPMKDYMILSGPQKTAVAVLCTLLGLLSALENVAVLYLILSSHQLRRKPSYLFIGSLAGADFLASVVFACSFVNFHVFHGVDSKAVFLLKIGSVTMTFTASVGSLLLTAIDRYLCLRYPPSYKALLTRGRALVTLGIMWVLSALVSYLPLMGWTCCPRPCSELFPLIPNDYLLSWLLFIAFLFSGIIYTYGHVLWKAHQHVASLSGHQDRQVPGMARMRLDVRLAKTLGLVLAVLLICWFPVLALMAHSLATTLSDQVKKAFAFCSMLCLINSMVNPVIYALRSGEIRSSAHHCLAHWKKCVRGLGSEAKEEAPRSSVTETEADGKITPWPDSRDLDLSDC

Cannabinoid receptor 1 = Cannabinoid receptor 1 (Homo sapiens, UniProt P21554); experiment: Inverse agonist activity at human cannabinoid receptor 1 expressed in HEK293 cells assessed as increase in forskolin-induced cAMP production preincubated with cells followed by forskolin stimulation measured after 30 mins in presence of D2-labeled cAMP and Eu3+-TBP-NHS cryptate by HTRF assay; type: functional, cell-based
Cannabinoid receptor 1, sequence (P21554 whole entry): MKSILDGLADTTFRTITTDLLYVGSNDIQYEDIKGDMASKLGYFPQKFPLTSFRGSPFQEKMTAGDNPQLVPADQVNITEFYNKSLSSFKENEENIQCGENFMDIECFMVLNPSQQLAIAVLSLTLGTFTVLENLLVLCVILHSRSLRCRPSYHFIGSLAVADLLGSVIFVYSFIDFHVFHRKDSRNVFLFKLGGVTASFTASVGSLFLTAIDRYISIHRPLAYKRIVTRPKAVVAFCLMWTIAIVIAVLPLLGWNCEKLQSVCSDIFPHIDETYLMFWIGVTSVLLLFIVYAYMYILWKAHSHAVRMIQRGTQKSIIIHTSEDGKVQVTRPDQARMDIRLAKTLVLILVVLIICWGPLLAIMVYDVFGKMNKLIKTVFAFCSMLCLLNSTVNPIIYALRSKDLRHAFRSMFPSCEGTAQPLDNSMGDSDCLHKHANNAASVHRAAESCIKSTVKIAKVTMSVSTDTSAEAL

[2] = Drug uptake in C57bl/6j mouse brain without cerebellum at 20 mg/kg, po measured at 4 hr post dose by LC/MS analysis; type: ADME, organism-based; details: in vivo
Method in brief: (§2)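 Male C57bl/6j mice given a single oral dose of 20 mg/kg. Plasma drawn by retro-orbital bleed at 1 h and 4 h. Whole brain minus cerebellum taken at 4 h, wet-weighed, frozen, then homogenized in saline. Compound levels in plasma and brain measured by LC/MS (LOQ 5 ng/ml). Brain/plasma ratio taken from the two concentrations.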

[3] = Drug uptake in C57bl/6j mouse plasma at 20 mg/kg, po measured at 4 hr post dose by LC/MS analysis; type: ADME, organism-based; method in brief: as §2
[4] = Drug uptake in C57bl/6j mouse brain without cerebellum at 20 mg/kg, po measured at 2 hrs post dose by LC/MS analysis; type: ADME, organism-based; details: for Drug uptake: in vivo, 2 h; method in brief: as §1
[5] = Drug uptake in C57bl/6j mouse plasma at 20 mg/kg, po measured at 2 hrs post dose by LC/MS analysis; type: ADME, organism-based; method in brief: as §1
Rattus norvegicus = experiment: Toxicity in Sprague-Dawley rat assessed as CNS-mediated behavior at 30 mg/kg, po by measuring stereotypic activity after 15 mins measured up to 2 hrs; type: organism-based; details: in vivo
Method in brief: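 Rats given vehicle (10% PEG400 and 10% solutol) or compound orally. Stereotypic activity recorded automatically from 15 min post-dose for a total of 2 h.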

[6] = Ratio of drug level in diet-induced obese mouse brain to plasma at 30 mg/kg, po qd for 3 weeks measured 2 hrs post last dose on day 23; type: ADME, organism-based; details: read-out: BPR
Method in brief: (§3)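 Dosing ran daily, oral, in 10% PEG400 + 10% solutol at 5 mL/kg, […], run alongside the efficacy study. Plasma and brain compound levels measured 2 h after the last dose; B/P ratio is brain over plasma concentration.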

Mus musculus [7] = experiment: Toxicity in diet-induced obese mouse model assessed as effect on food intake at 30 mg/kg, po qd for 3 weeks measured on day 19 up to 120 mins post glucose challenge; type: organism-based; details: in vivo
Mus musculus [8] = experiment: Antiobesity activity in diet-induced obese mouse model assessed as fasting plasma glucose AUC (0 to 120 mins) at 30 mg/kg, po qd for 3 weeks measured on day 19 post glucose challenge by OGTT (reference value: 29890.50 +/- 2516.45 mg/dL.min); type: functional, organism-based; parameters: dose 30 mg/kg, time < 2 hr
[9] = Drug uptake in diet-induced obese mouse brain at 30 mg/kg, po qd for 3 weeks measured 2 hrs post last dose on day 23; type: ADME, organism-based; details: in vivo; method in brief: as §3
[10] = Drug uptake in diet-induced obese mouse plasma at 30 mg/kg, po qd for 3 weeks measured 2 hrs post last dose on day 23; type: ADME, organism-based; method in brief: as §3
Mus musculus [11] = experiment: Toxicity in diet-induced obese mouse model assessed as effect on body weight at 30 mg/kg, po qd for 3 weeks measured on day 19 up to 120 mins post glucose challenge; type: organism-based; details: in vivo

Kp [1] | EC50 (Cannabinoid receptor 2) [nM] | EC50 (Cannabinoid receptor 1) [nM] | Drug uptake [4] [nmol/g] | concentration at 2 h [5] [nM] | Kp at 2 h [6] | Drug uptake [9] [nmol/g] | concentration at 2 h [10] [nM] | Structure (SMILES) | Drug uptake [2] [nmol/g] | concentration at 4 h [3] [nM] | Activity (Rattus norvegicus) | Activity (Mus musculus [7]) | AUC (Mus musculus [8]) [ng·h/mL] | Activity (Mus musculus [11]) | concentration at 2 h ([4]; C57BL/6J, brain without cerebellum, read-out: Drug uptake) [ng/mL]
0.15 | 9410 | 2 | 0.56 | 3630 | – | – | – | C[C@@H](NC(=O)c1nn(-c2ccc(Cl)cc2Cl)c2c1CCCC/C2=C\c1ccc(Cl)s1)c1ccccn1 | – | – | – | – | – | – | –
0.01 | > 10000 | 56 | 0.05 | 4760 | – | – | – | C[C@@H](NC(=O)c1nn(-c2ccc(Cl)c(Cl)c2)c2c1CCCC/C2=C\c1ccc(C(F)(F)F)cc1)c1ccccn1 | – | – | – | – | – | – | –
0.11 | > 10000 | 18 | – | – | – | – | – | C[C@@H](NC(=O)c1nn(-c2ccc(C(F)(F)F)cc2Cl)c2c1CCC/C2=C\c1ccc(Cl)s1)c1ccccn1 | 0.051 | 460 | – | – | – | – | –
0.05 | 2000 | 35 | 0.07 | 1620 | 0.037 | 0.25 | 6620 | C[C@@H](NC(=O)c1nn(-c2ccc(Cl)c(Cl)c2)c2c1CCCC/C2=C\c1ccc(F)cc1)c1ccccn1 | – | – | Non-Toxic | Non-Toxic | 3.67e+06 | Non-Toxic | –
0.92 | > 10000 | 4 | 1.39 | 1560 | – | – | – | C[C@@H](NC(=O)c1nn(-c2ccc(Cl)cc2Cl)c2c1CCC/C2=C\c1ccc(F)cc1)c1ccccn1 | – | – | – | – | – | – | –
0.26 | > 10000 | 127 | 0.97 | 3720 | – | – | – | C[C@@H](NC(=O)c1nn(-c2ccc(Cl)cc2)c2c1CCC/C2=C\c1ccc(Cl)cc1)c1ccccn1 | – | – | – | – | – | – | –
0.16 | 743 | 7 | 0.13 | 830 | – | – | – | C[C@@H](NC(=O)c1nn(-c2ccc(Cl)cc2Cl)c2c1CCCC/C2=C\c1ccc(Cl)cc1)c1ccccn1 | – | – | – | – | – | – | –
0.48 | 560 | 4 | 0.16 | 380 | – | – | – | C[C@@H](NC(=O)c1nn(-c2ccc(Cl)cc2Cl)c2c1CCCC/C2=C\c1ccc(Cl)cn1)c1ccccn1 | – | – | – | – | – | – | –
0.41 | > 10000 | 28 | 1.02 | 2470 | – | – | – | C[C@@H](NC(=O)c1nn(-c2ccc(Cl)cc2)c2c1CCCC/C2=C\c1ccc(F)cc1)c1ccccn1 | – | – | – | – | – | – | –

More lines, now with the values behind:

Structure (SMILES) | Kp [1] | EC50 (Cannabinoid receptor 2) [nM] | EC50 (Cannabinoid receptor 1) [nM] | Drug uptake [4] [nmol/g] | concentration at 2 h [5] [nM] | Kp at 2 h [6] | Drug uptake [9] [nmol/g] | concentration at 2 h [10] [nM] | Drug uptake [2] [nmol/g] | concentration at 4 h [3] [nM] | Activity (Rattus norvegicus) | Activity (Mus musculus [7]) | AUC (Mus musculus [8]) [ng·h/mL] | Activity (Mus musculus [11]) | concentration at 2 h ([4]; C57BL/6J, brain without cerebellum, read-out: Drug uptake) [ng/mL]
C[C@@H](NC(=O)c1nn(-c2ccc(Cl)cc2Cl)c2c1CCC/C2=C\c1ccc(Cl)cc1)c1ccccn1 | 0.2 | 854 | 30 | – | – | – | – | – | 0.32 | 1600 | – | – | – | – | –
O=C(NC1CCN(c2ccccn2)CC1)c1nn(-c2ccc(Cl)cc2Cl)c2c1CCC/C2=C\c1ccc(Cl)cc1 | 0.09 | > 10000 | 34 | – | – | – | – | – | 0.04 | 450 | – | – | – | – | –
C[C@@H](NC(=O)c1nn(-c2ccc(C(F)(F)F)cc2Cl)c2c1CCCC/C2=C\c1ccc(Cl)s1)c1ccccn1 | 0.28 | > 10000 | 8 | – | – | – | – | – | 0.17 | 640 | – | – | – | – | –
O=C(NC1(c2ccccn2)CC1)c1nn(-c2ccc(Cl)cc2)c2c1CCC/C2=C\c1ccc(Cl)cc1 | 0.82 | 1610 | 7 | – | – | – | – | – | 1.28 | 1610 | – | – | – | – | –
O=C(NC1CCN(c2ccccn2)CC1)c1nn(-c2ccc(Cl)cc2Cl)c2c1CCCC/C2=C\c1ccc(F)cc1 | 0.03 | > 10000 | 28 | 0.05 | 2030 | – | – | – | – | – | – | – | – | – | –
O=C(NC1(c2ccccn2)CC1)c1nn(-c2ccc(C(F)(F)F)cc2Cl)c2c1CCCC/C2=C\c1ccc(Cl)s1 | 0.24 | > 10000 | 8 | – | – | – | – | – | 0.36 | 1540 | – | – | – | – | –
C[C@@H](NC(=O)c1nn(-c2ccc(Cl)cc2)c2c1CCC/C2=C\c1ccc(Cl)cn1)c1ccccn1 | 0.65 | > 10000 | 22 | 1.91 | 2930 | – | – | – | – | – | – | – | – | – | –
O=C(NC1CCN(c2ccccn2)CC1)c1nn(-c2ccc(Cl)cc2Cl)c2c1CCC/C2=C\c1ccc(F)cc1 | 0.02 | > 11000 | 12 | 0.035 | 1520 | – | – | – | – | – | – | – | – | – | –
C[C@@H](NC(=O)c1nn(-c2ccc(Cl)c(Cl)c2)c2c1CCCC/C2=C\c1ccc(Cl)cc1)c1ccccn1 | 0.02 | > 10000 | 37 | 0.05 | 2400 | – | – | – | – | – | – | – | – | – | –
O=C(NC1(c2ccccn2)CC1)c1nn(-c2ccc(C(F)(F)F)cc2Cl)c2c1CCC/C2=C\c1ccc(Cl)s1 | 0.14 | > 10000 | 11 | – | – | – | – | – | 0.64 | 4630 | – | – | – | – | –
O=C(NC1(c2ccccn2)CC1)c1nn(-c2ccc(Cl)c(Cl)c2)c2c1CCCC/C2=C\c1ccc(F)cc1 | 0.05 | 807 | 13 | 0.11 | 2410 | – | – | – | – | – | – | – | – | – | –
C[C@@H](NC(=O)c1nn(-c2ccc(Cl)cc2Cl)c2c1CCC/C2=C\c1ccc(Cl)s1)c1ccccn1 | 0.08 | 3820 | 35 | 0.24 | 2960 | – | – | – | – | – | – | – | – | – | –
C[C@@H](NC(=O)c1nn(-c2ccc(Cl)cc2Cl)c2c1CCCC/C2=C\c1ccc(F)cc1)c1ccccc1 | – | 5590 | 6 | – | 1290 | – | – | – | – | – | – | – | – | – | < 5
C[C@@H](NC(=O)c1nn(-c2ccc(Cl)c(Cl)c2)c2c1CCC/C2=C\c1ccc(Cl)s1)c1ccccn1 | 0.03 | > 10000 | 37 | – | – | – | – | – | 0.1 | 3180 | – | – | – | – | –

From ChEMBL document CHEMBL3862000, “Tetrahydroindazole derivatives as potent and peripherally selective cannabinoid-1 (CB1) receptor inverse agonists” (Bioorg Med Chem Lett, 2016)
